From ChEMBL document CHEMBL1146590, “Cytotoxic sesquiterpene lactones from the root of Saussurea lappa” (2003)
Converted amounts (≈) assume the structure as drawn. The source made the active and inactive calls. No cut-off for these calls is given here.

What was measured:
HeLa = test: Cytotoxicity against human HeLa cells after 48 hrs by MTT assay; format: functional; settings: read-out: CD50 (the source's name)
OVCAR-3 [1] = test: Cytotoxicity against human OVCAR-3 cells after 48 hrs by MTT assay; format: functional; settings: for CC50: OVCAR-3, 48 h, read-out: CD50 (the source's name)
How it was run: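 OVCAR-3 cells were exposed to a range of concentrations for 48 h, and viability was read by MTT colorimetric assay. CD50 was determined by the MTT method. Data are reported as mean ± SD (n = 4).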

HepG2 = test: Cytotoxicity against human HepG2 cells after 48 hrs by MTT assay; format: functional; settings: for CC50: HepG2, 48 h, read-out: CD50 (the source's name)
Enterococcus = test: Antibacterial activity against vancomycin-resistant Enterococcus CKU-17; format: functional
Enterococcus faecalis = test: Antibacterial activity against Enterococcus faecalis; format: functional
Staphylococcus aureus [2] = test: Antibacterial activity against Staphylococcus aureus; format: functional
Escherichia coli = test: Antibacterial activity against Escherichia coli; format: functional
Staphylococcus aureus [3] = test: Antibacterial activity against methicillin-resistant Staphylococcus aureus; format: functional
OVCAR-3 (Homo sapiens) = test: Cytotoxicity against human OVCAR-3 cells after 48 hrs by MTT assay
OVCAR-3 [4] = test: Cytotoxicity against human OVCAR-3 cells assessed as half cell death at CD50 after 24 hrs by MTT assay; format: functional, cell-based
How it was run: (§1)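 OVCAR-3 cells were seeded at 5 × 10^3 per well and grown 24 h. […] Compound was washed out, fresh medium was added, and cells were incubated a further 48 h at 37 °C. Viable cells were read by MTT at OD 570 nm as % of control, mean ± SD (n = 4).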

OVCAR-3 [5] = test: Cytotoxicity against human OVCAR-3 cells assessed as half cell death at 4 times CD50 up to 2 hrs by MTT assay; format: functional, cell-based; how it was run: as §1
OVCAR-3 [6] = test: Cytotoxicity against human OVCAR-3 cells assessed as half cell death at 2 times CD50 after 6 hrs by MTT assay; format: functional, cell-based; how it was run: as §1

Row | Compound | CC50 (HeLa) [µg/mL] | CC50 (OVCAR-3 [1]) [µg/mL] | CC50 (HepG2) [µg/mL] | MIC (Enterococcus) [µg/mL] | MIC (Enterococcus faecalis) [µg/mL] | MIC (Staphylococcus aureus [2]) [µg/mL] | MIC (Escherichia coli) [µg/mL] | MIC (Staphylococcus aureus [3]) [µg/mL] | Activity (OVCAR-3 [1]) | Activity (HepG2) | Activity (OVCAR-3 (Homo sapiens)) | Activity (OVCAR-3 [4]) | Activity (OVCAR-3 [5]) | Activity (OVCAR-3 [6])
1 | C=C1CC[C@@H](O)[C@]2(C)CC[C@@H]3[C@H](OC(=O)[C@H]3C)[C@@H]12 | > 100 | 95 (≈ 379 µM) | > 100 | – | – | – | – | – | – | – | – | – | – | –
2 | C=C1CC[C@@H](O)[C@]2(C)CC[C@@H](C(=C)C(=O)OCC)[C@H](O)[C@@H]12 | 75 (≈ 255 µM) | 75 (≈ 255 µM) | 50 (≈ 170 µM) | – | – | – | – | – | – | – | – | – | – | –
3 | C=C1[C@@H]2[C@H]3OC(=O)[C@@H](C)[C@@H]3CCC(=C)[C@@H]2C[C@H]1O | 65 (≈ 262 µM) | 65 (≈ 262 µM) | 75 (≈ 302 µM) | – | – | – | – | – | – | – | – | – | – | –
4 | C=C1C(=O)O[C@@H]2[C@@H]3[C@](C)(CCC[C@@]3(C)O)CC[C@@H]12 [ARBUSCULIN A] | 7.5 (≈ 30 µM) | 7.5 (≈ 30 µM) | 10 (≈ 39.9 µM) | – | – | – | – | – | – | – | – | – | – | –
5 | O=C(N[C@H](CO)[C@H](O)c1ccc([N+](=O)[O-])cc1)C(Cl)Cl [CHLORAMPHENICOL] | – | – | – | 6.25 (≈ 19.3 µM) | 6.25 (≈ 19.3 µM) | – | – | – | – | – | – | – | – | –
6 | C[C@@H]1C(=O)O[C@H]2[C@H]1CC[C@@]1(C)[C@H](O)CC[C@@](C)(O)[C@H]21 [COLARTIN] | 100 (≈ 373 µM) | 100 (≈ 373 µM) | > 100 | > 800 | > 800 | > 800 | > 800 | – | – | – | – | – | – | –
7 | C=C1C(=O)O[C@@H]2/C=C(\C)CC/C=C(\C)CC[C@@H]12 [COSTUNOLIDE] | 2 (≈ 8.61 µM) | 2 (≈ 8.61 µM) | 1.6 (≈ 6.89 µM) | 400 (≈ 1720 µM) | 400 (≈ 1720 µM) | 100 (≈ 430 µM) | > 800 | 200 (≈ 861 µM) | Dose-dependent effect | Dose-dependent effect | Dose-dependent effect | – | – | –
8 | C=C1CC[C@H]2C(=C)CC[C@H]3C(=C)C(=O)O[C@@H]3[C@@H]12 [DEHYDROCOSTUSLACTONE] | 3.5 (≈ 15.2 µM) | 2.5 (≈ 10.9 µM) | 3.5 (≈ 15.2 µM) | > 800 | > 800 | 400 (≈ 1740 µM) | > 800 | 800 (≈ 3470 µM) | Dose-dependent effect | Dose-dependent effect | Dose-dependent effect | – | – | –
9 | C=C(CO)[C@@H]1CC[C@@]2(C)CCC[C@@](C)(O)[C@@H]2C1 [ILICIC ALCOHOL] | > 100 | > 100 | > 100 | – | – | – | – | – | – | – | – | – | – | –
10 | C=C1[C@@H]2[C@H]3OC(=O)C(=C)[C@@H]3CCC(=C)[C@@H]2C[C@H]1O [ISOZALUZANIN C] | 13.5 (≈ 54.8 µM) | 7.5 (≈ 30.4 µM) | 15 (≈ 60.9 µM) | – | – | – | – | – | – | – | – | – | – | –
11 | C=C1CC[C@H]2C(=C)CC[C@@H]3[C@H](OC(=O)[C@@]3(O)C[C@]3(C)CCC(=O)[C@]4(C)CC[C@H]5C(=C)C(=O)O[C@@H]5[C@@H]34)[C@@H]12 [LAPPADILACTONE] | 1.8 (≈ 3.64 µM) | 2.5 (≈ 5.05 µM) | 2.4 (≈ 4.85 µM) | – | – | – | – | – | Dose-dependent effect | Dose-dependent effect | Dose-dependent effect | Active | Active | Active
12 | C=C1CC[C@H]2C(=C)CC[C@@H]3[C@H](OC(=O)[C@@]3(O)CC(C)=O)[C@@H]12 [LAPPALONE] | > 100 | > 100 | > 100 | – | – | – | – | – | – | – | – | – | – | –
13 | C=C1CC[C@@H](O)[C@]2(C)CC[C@H]3C(=C)C(=O)O[C@@H]3[C@@H]12 [REYNOSIN] | 7.5 (≈ 30.2 µM) | 7.5 (≈ 30.2 µM) | 11 (≈ 44.3 µM) | > 800 | > 800 | 800 (≈ 3220 µM) | > 800 | > 800 | – | – | – | – | – | –
14 | C=C1C(=O)O[C@@H]2[C@H]3C(C)=CC[C@@H](O)[C@]3(C)CC[C@@H]12 [SANTAMARIN] | 10 (≈ 40.3 µM) | 10 (≈ 40.3 µM) | 7.5 (≈ 30.2 µM) | > 800 | > 800 | 800 (≈ 3220 µM) | > 800 | 800 (≈ 3220 µM) | – | – | – | – | – | –
15 | CN[C@H](CC(C)C)C(=O)N[C@H]1C(=O)N[C@@H](CC(N)=O)C(=O)N[C@H]2C(=O)N[C@H]3C(=O)N[C@H](C(=O)N[C@H](C(=O)O)c4cc(O)cc(O)c4-c4cc3ccc4O)[C@H](O)c3ccc(c(Cl)c3)Oc3cc2cc(c3O[C@@H]2O[C@H](CO)[C@@H](O)[C@H](O)[C@H]2O[C@H]2C[C@](C)(N)[C@H](O)[C@H](C)O2)Oc2ccc(cc2Cl)[C@H]1O [VANCOMYCIN] | – | – | – | > 100 | 3.13 (≈ 2.16 µM) | 1.56 (≈ 1.08 µM) | – | 1.56 (≈ 1.08 µM) | – | – | – | – | – | –
16 | C=C1[C@@H]2[C@H]3OC(=O)C(=C)[C@@H]3CCC(=C)[C@@H]2C[C@@H]1O [ZALUZANIN C] | 22 (≈ 89.3 µM) | 15 (≈ 60.9 µM) | 34 (≈ 138 µM) | – | – | – | – | – | – | – | – | – | – | –
17 | GENTAMICIN | – | – | – | – | – | 0.78 | 3.13 | > 100 | – | – | – | – | – | –
